# Only some compounds are listed: those with a hit (about 2.3% of all), similar ones and a draw of the others.
# F508del corr: correctors of CFTR F508del function in bronchial epithelial cells; CFBE cells, YFP halide quenching; stimulated with forskolin plus potentiator P3; % fluorescence drop versus neutral controls; activity (quench increase), % at 7.58 µM; actives 0.36% (n = 350,000); AID 720511;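 active means mean added fluorescence quench of at least 8% versus neutral control, with both replicates also reaching 8%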;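 further: cells transiently co-express mutant CFTR-F508del with the halide-sensitive YFP; corrector assay measuring rescue of mutant channel to the surface after 24 h compound exposure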
# FN deposit inh: fibronectin deposition inhibition. AH1F fibroblasts, Alexa488-fibronectin deposition fluorescence, overnight. inhibition, % at 12.6 µM. actives 0.086% (n = 350,000). AID 743247;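 active means mean inhibition across replicates of 30% or more, regardless of how many single replicates reach that level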;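 further: positive control wells lacked labelled fibronectin entirely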
#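 Measured by – fluorescence 485/525 nm · System – AH1F fibroblast monolayer, labelled fibronectin deposition · Amount – 10000 cells per well · Buffer or medium – serum-reduced DMEM (2% serum) · Doses – single dose, pinned · Also added – fluorescent fibronectin at 24 nM final · Schedule – 1 h cell attachment, overnight exposure to compound and label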
# PAX8 reporter: lowers PAX8-driven luciferase in RMG-I cells | RMG-I TPO-luciferase reporter, SteadyGlo, 24 h | inhibition, % at 12.6 µM | actives 1.2% (n = 360,000) | AID 652154;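 active means mean replicate inhibition at least 60% with every replicate also reaching 60%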;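 further: luciferase light reporting Pax8 driven TPO promoter activity; plate controls were median of neutral control wells for no effect and mitoxantrone controls for full effect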
# EWS-Fli inh: EWS/Fli transcriptional activity inhibition; A673 NR0B1-luciferase reporter, viability-normalised; inhibition, % at 12.6 µM; actives 0.67% (n = 350,000); AID 651661;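 active means mean inhibition of at least 50% after viability correction, with every replicate also passing that limit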;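 further: firefly luciferase signal divided by Alamar Blue viability fluorescence both relative to DMSO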
# HIV Env fusion: blocks HIV Env-driven cell-cell fusion; HeLa-JRFL Env/CEM21 cell fusion, luciferase; inhibition, % at 12.3 µM; actives 1.1% (n = 360,000); AID 651610;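 active means mean replicate inhibition score of at least 50 and every replicate individually at or above 50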;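 further: 0% = plate neutral controls and 100% = maraviroc near 300 nM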
# PGC1a acetyl inh: lowers PGC1a acetylation signal in U2OS cells; AlphaScreen anti-acetyl-lysine; with virally co-expressed GCN5 acetyltransferase; inhibition, % at 15.6 µM; actives 0.17% (n = 350,000);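 active means every replicate shows inhibition of at least 40%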;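 further: 0% = neutral control wells and 100% = positive control wells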
# Active calls of the source: *; ? = inconclusive; · = not tested or not shown; [ ] = remark or other dose.
SMILES,F508del corr,FN deposit inh,PAX8 reporter,EWS-Fli inh,HIV Env fusion,PGC1a acetyl inh
CC1=C(C(=O)NC(C)c2ccccc2)C2(CCC(C)CC2)OC1=O (stereo unspecified),1,4,8,-2,6,-11
COc1ccc2c3c(n(C)c2c1)[C@@H](CO)N(C(=O)Nc1ccc(F)cc1)CC31CCN(Cc2cccc(F)c2)CC1,5,·,·,40,82*[16.7 µM],·
O=C([C@H]1[C@H](CO)[C@H]2Cn3c(ccc(-c4cccnc4)c3=O)[C@@H]1N2CCC(F)(F)F)N1CCCCC1,0,·,-10,-1,·,·
COc1ccc(S(=O)(=O)Nc2cccc3c2O[C@@H](CN(C)Cc2ccc(C(=O)Nc4ccccc4N)cc2)[C@@H](C)CN([C@H](C)CO)C3=O)cc1,0,·,-10,-9,·,-3
COc1ccccc1-c1cn(CC[C@H]2CC[C@@H](NC(=O)C3CCCC3)[C@H](CO)O2)nn1,1,-5,·,-1,·,-8
CN(c1ccccc1)c1nc(-n2ccnc2)nc(-n2ccnc2)n1,·,44*,·,·,-76,-4
O=C(C[C@H]1C=C[C@H](NC(=O)c2ccncc2)[C@@H](CO)O1)Nc1ccccc1,-1,-7,·,-8,·,13
COc1ccc(S(=O)(=O)Nc2ccccc2C(=O)Nc2nc(-c3ccc(F)cc3)cs2)cc1OC,·,-8,·,·,66*,·
CCC(=O)N(C)C[C@H]1Oc2ncc(-c3ccc(F)cc3)cc2C(=O)N([C@@H](C)CO)C[C@@H]1C,0,-4,·,-16,4[16.7 µM],10
Cc1noc(C)c1NC(=O)N(C)C[C@@H]1Oc2ncc(C#CC3CC3)cc2C(=O)N([C@@H](C)CO)C[C@H]1C,0,·,·,0,-13[16.7 µM],·
COc1ccc(-c2cc(C(F)(F)F)nc(S(=O)(=O)CCCC(=O)Nc3cccnc3Cl)n2)cc1OC,2,10,72*,20,2,·
C/C(=N\NC(=O)c1ccc(Cn2cc([N+](=O)[O-])cn2)o1)c1cccc(NC(=O)c2cccnc2)c1,-2,31*,-11,5,2,13
CC(C)C(=O)NC(c1ccc(Cl)cc1Cl)c1ccc2cccnc2c1O (stereo unspecified),2,12,60,7,-289,17
C[C@H]1CCCCO[C@@H](CN(C)S(=O)(=O)c2ccc(Cl)cc2)[C@@H](C)CN([C@@H](C)CO)C(=O)c2cc(NS(=O)(=O)c3ccc(F)cc3)ccc2O1,1,-1,63*,7,11[16.7 µM],3
C[C@H]1CN([C@@H](C)CO)S(=O)(=O)c2ccc(-c3ccc(C#N)cc3)cc2O[C@@H]1CN(C)Cc1ccccn1,12*,·,?,67*,-276[16.7 µM],0
CCOc1ccc(OCC)c(S(=O)(=O)NNC(=O)c2c(C)nc3ccccn23)c1,-1,5,86*,10,·,-6
CC(OC(=O)c1snc(C(=O)NC2CCCCC2)c1N)C(=O)NC(C)(C)C (stereo unspecified),·,2,13,·,?,9
CO[C@@H]1CN(C)C(=O)c2ccc(NC(=O)C3CCOCC3)cc2OC[C@@H](C)N(C(=O)C2CCOCC2)C[C@H]1C,-2,-3,·,-7,·,2
CCCC#Cc1ccc([C@@H]2[C@@H](C#N)N(S(=O)(=O)c3cccc(F)c3)[C@H]2CO)cc1,4,-9,81*,-4,-15[16.7 µM],8
CC1(C)CC(=O)C=C(NCc2ccc(Cl)c(Cl)c2)C1,·,-7,·,·,60*,·
CC(C)NC(=O)Nc1ccc2c(c1)C(=O)N([C@H](C)CO)C[C@@H](C)[C@H](CN(C)C(=O)c1ccncc1)OCCCC[C@@H](C)O2,2,-4,-15,·,-10[16.7 µM],-6
O=C1[C@H](Cc2ccccc2)NCC=CC[C@@H](c2ccc(Cl)cc2)N1Cc1ccc(Cl)cc1,1,-3,-7,1,15,·
O=C(N/N=C/c1cccs1)c1cc(C2CC2)nc2ccccc12,12*,-5,28,47,·,·
Cc1ccc(-c2ccc([C@@H]3[C@@H](CO)N4CCCCN(C(=O)Nc5cccc(F)c5)C[C@@H]34)cc2)cc1,2,·,-12,16,·,-19
CC(=O)Nc1ccc2c(c1)C(N1CC3CCC(CC3)C1)c1ccccc1-2 (stereo unspecified),-1,14,1,-5,67*,12
COc1cc(OC)c2c(-c3cccc(/C=C/c4ccc(F)cc4)c3)cc(=O)oc2c1,0,·,-88,-80,-177,·
O=C(C[C@H]1C=C[C@H](NS(=O)(=O)c2ccc(F)cc2)[C@@H](CO)O1)NCc1ccccc1F,1,·,·,1,·,13

# Assay outcomes: PubChem BioAssay, Broad Institute
